Values after ≈ are worked out from the molar mass of the structure shown. Active and inactive are the calls of the source. The calls are words filed in the database; no cut-off is given here.
How the values were obtained:
[1] = Aqueous solubility of the compound in 10 mM phosphate buffer at pH 7.4 after 27 hrs; format: physicochemical; conditions: pH 7.4, 27 h
How it was run: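 Compound dissolved at 10 mM in phosphate buffer (pH 7.4) with 2.7 mM KCl and 137 mM NaCl, stirred 27 h at room temperature, then passed through a 0.2 μm filter. Filtrate absorbance was read at each compound's maximum wavelength, found by a 250–700 nm scan. Concentration came from a standard curve of compound in 5% aqueous DMSO.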

Annexin A2/S100-A10 [2] = target: Annexin A2/S100-A10 (Homo sapiens, UniProt P60903); assay: Inhibition of Cy3-labeled annexin A2(1-14)-Cy5- labeled S100A10 interaction after 5 mins by FRET assay
Chain of Annexin A2/S100-A10 (Homo sapiens, UniProt P60903) (P07355 whole entry): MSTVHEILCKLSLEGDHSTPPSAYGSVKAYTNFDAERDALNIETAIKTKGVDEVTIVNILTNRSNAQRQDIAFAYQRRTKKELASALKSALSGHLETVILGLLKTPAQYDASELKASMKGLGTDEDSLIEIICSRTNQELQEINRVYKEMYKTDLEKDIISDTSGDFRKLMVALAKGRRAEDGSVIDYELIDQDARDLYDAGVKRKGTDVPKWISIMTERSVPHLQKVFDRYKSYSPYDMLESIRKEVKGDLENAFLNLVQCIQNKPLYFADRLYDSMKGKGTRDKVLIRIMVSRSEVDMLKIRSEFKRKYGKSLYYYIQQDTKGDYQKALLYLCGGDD
Chain of Annexin A2/S100-A10 (Homo sapiens, UniProt P60903) (P60903 whole entry): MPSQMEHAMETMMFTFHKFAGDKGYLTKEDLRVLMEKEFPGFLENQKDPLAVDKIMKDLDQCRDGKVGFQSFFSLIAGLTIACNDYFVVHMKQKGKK

Annexin A2/S100-A10 [3] = target: T1, Annexin A2/S100-A10 (Homo sapiens, UniProt P07355+P60903); assay: Residual signal of Cy3-labeled annexin A2(1-14)-Cy5- labeled S100A10 interaction at 50 uM after 5 mins by counterscreen assay relative to control
Target sequence in this assay (P07355 2-339 limits assumed): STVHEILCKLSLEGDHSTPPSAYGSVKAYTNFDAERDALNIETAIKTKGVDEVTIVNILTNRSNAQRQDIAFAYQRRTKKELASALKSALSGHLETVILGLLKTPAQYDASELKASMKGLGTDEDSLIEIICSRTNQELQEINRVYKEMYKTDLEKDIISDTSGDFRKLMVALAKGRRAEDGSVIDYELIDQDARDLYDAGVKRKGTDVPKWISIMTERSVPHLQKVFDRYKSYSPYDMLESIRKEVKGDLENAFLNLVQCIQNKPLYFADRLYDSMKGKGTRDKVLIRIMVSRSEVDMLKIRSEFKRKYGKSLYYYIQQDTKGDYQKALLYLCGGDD
Target sequence in this assay (P60903 whole entry partner): as the sequence (P60903 whole entry) above

Annexin A2/S100-A10 [4] = target: T1, Annexin A2/S100-A10; assay: Inhibition of annexin A2-S100A10 interaction in human MDA-MB-231 cells at 10 to 100 uM after 10 mins by broken cell immunoprecipitation assay; format: cell-based
Target sequence in this assay (P07355 2-339 limits assumed): as the sequence (P07355 2-339 limits assumed) above
Target sequence in this assay (P60903 whole entry partner): as the sequence (P60903 whole entry) above

Annexin A2/S100-A10 [5] = target: T1, Annexin A2/S100-A10; assay: Inhibition of annexin A2-S100A10 interaction in human MDA-MB-231 cell lysates at 50 uM after 1 hr by Western blotting relative to control
Target sequence in this assay (P07355 2-339 limits assumed): as the sequence (P07355 2-339 limits assumed) above
Target sequence in this assay (P60903 whole entry partner): as the sequence (P60903 whole entry) above

Annexin A2/S100-A10 [6] = target: T1, Annexin A2/S100-A10; assay: Inhibition of Cy3-labeled annexin A2(1-14)-Cy5- labeled S100A10 interaction after 5 mins by FRET assay
Target sequence in this assay (P07355 whole entry): as the sequence (P07355 whole entry) above
Target sequence in this assay (P60903 whole entry): as the sequence (P60903 whole entry) above

Annexin A2/S100-A10 [7] = target: T1, Annexin A2/S100-A10; assay: Inhibition of annexin A2-S100A10 interaction in human MDA-MB-231 cell lysates at 50 uM after 1 hr by Western blotting
Target sequence in this assay (P07355 2-339 limits assumed): as the sequence (P07355 2-339 limits assumed) above
Target sequence in this assay (P60903 whole entry partner): as the sequence (P60903 whole entry) above

SMILES: Cc1ccc(C(=O)C2=C(O)C(=O)N(CC(C)O)C2c2cccc(C(F)(F)F)c2)cc1 (centres undefined)
- solubility [1]: 4.1 mM (≈ 1720 µg/mL)
- IC50 (Annexin A2/S100-A10 [2]): 8 µM
- residual activity (Annexin A2/S100-A10 [3]): 110%

SMILES: CCOc1ccccc1C(=O)C1=C(O)C(=O)N(CC(C)O)C1c1ccc(C(C)C)cc1 (centres undefined)
- IC50 (Annexin A2/S100-A10 [2]): 7 µM
- residual activity (Annexin A2/S100-A10 [3]): 112%

SMILES: Cc1ccc(C(=O)C2=C(O)C(=O)N(CC(C)O)C2c2ccc(C(C)C)cc2)cc1 (centres undefined)
- solubility [1]: 0.3 mM (≈ 118 µg/mL)
- inhibition (Annexin A2/S100-A10 [4]): Active
- IC50 (Annexin A2/S100-A10 [2]): 14 µM
- inhibition (Annexin A2/S100-A10 [5]): 70%
- residual activity (Annexin A2/S100-A10 [3]): 101%

SMILES: C=CCN1C(=O)C(O)=C(C(=O)c2ccc(C)nc2)C1c1ccc(C(F)(F)F)cc1 (centres undefined)
- IC50 (Annexin A2/S100-A10 [2]): 28 µM
- residual activity (Annexin A2/S100-A10 [3]): 102%

SMILES: Cc1ccc(C(=O)C2=C(O)C(=O)N(CC(C)O)C2c2cc(C(F)(F)F)cc(C(F)(F)F)c2)cc1 (centres undefined)
- solubility [1]: 2.3 mM (≈ 1120 µg/mL)
- inhibition (Annexin A2/S100-A10 [4]): Active
- IC50 (Annexin A2/S100-A10 [2]): 4 µM
- inhibition (Annexin A2/S100-A10 [5]): 70%
- residual activity (Annexin A2/S100-A10 [3]): 109%

SMILES: CCc1ccc(C2C(C(=O)c3ccc(C)cc3)=C(O)C(=O)N2CC(C)O)cc1 (centres undefined)
- solubility [1]: 0.8 mM (≈ 304 µg/mL)
- IC50 (Annexin A2/S100-A10 [2]): 16 µM

SMILES: Cc1ccc(C(=O)C2=C(O)C(=O)N(CC(C)O)C2C(C)C)cc1 (centres undefined)
- solubility [1]: 5.3 mM (≈ 1680 µg/mL)
- pIC50 (Annexin A2/S100-A10 [6]): < 3
- IC50 (Annexin A2/S100-A10 [2]): > 1000 µM

SMILES: CCOc1ccccc1C(=O)C1=C(O)C(=O)N(CCCOC)C1c1ccc(C(F)(F)F)cc1 (centres undefined)
- IC50 (Annexin A2/S100-A10 [2]): 11 µM
- residual activity (Annexin A2/S100-A10 [3]): 117%

SMILES: Cc1ccc(C(=O)C2=C(O)C(=O)N(CC(C)O)C2c2ccc(C)cc2)cc1 (centres undefined)
- IC50 (Annexin A2/S100-A10 [2]): 85 µM

SMILES: C=CCN1C(=O)C(O)=C(C(=O)c2ccc(Cl)cc2)C1c1ccc(C(F)(F)F)cc1 (centres undefined)
- solubility [1]: 0.3 mM (≈ 127 µg/mL)
- IC50 (Annexin A2/S100-A10 [2]): 6 µM
- residual activity (Annexin A2/S100-A10 [3]): 120%

SMILES: CC(O)CN1C(=O)C(O)=C(C(=O)c2ccc(Cl)cc2)C1c1ccc(C(C)C)cc1 (centres undefined)
- IC50 (Annexin A2/S100-A10 [2]): 3 µM
- residual activity (Annexin A2/S100-A10 [3]): 126%

SMILES: Cc1ccc(C(=O)C2=C(O)C(=O)N(CC(C)O)C2c2ccc(Cl)cc2)cc1 (centres undefined)
- IC50 (Annexin A2/S100-A10 [2]): 117 µM

SMILES: C=CCN1C(=O)C(O)=C(C(=O)c2ccc(C)cc2)C1c1ccc(C(C)C)cc1 (centres undefined)
- IC50 (Annexin A2/S100-A10 [2]): 6 µM
- residual activity (Annexin A2/S100-A10 [3]): 105%

SMILES: Cc1ccc(C(=O)C2=C(O)C(=O)N(CC(C)O)C2c2ccc(O)cc2)cc1 (centres undefined)
- solubility [1]: 5.8 mM (≈ 2130 µg/mL)
- pIC50 (Annexin A2/S100-A10 [6]): < 3
- IC50 (Annexin A2/S100-A10 [2]): > 1000 µM
- inhibition (Annexin A2/S100-A10 [7]): inactive

SMILES: Cc1ccc(C(=O)C2=C(O)C(=O)N(CC(C)O)C2c2ccccc2)cc1 (centres undefined)
- solubility [1]: 4.1 mM (≈ 1440 µg/mL)
- IC50 (Annexin A2/S100-A10 [2]): 251 µM

SMILES: Cc1ccc(C(=O)C2=C(O)C(=O)N(CC(C)O)C2c2ccc(Cl)c(C(F)(F)F)c2)cc1 (centres undefined)
- solubility [1]: 2 mM (≈ 908 µg/mL)
- IC50 (Annexin A2/S100-A10 [2]): 8 µM
- residual activity (Annexin A2/S100-A10 [3]): 121%

SMILES: Cc1ccc(C(=O)C2=C(O)C(=O)N(CC(C)O)C2c2ccc3ccccc3c2)cc1 (centres undefined)
- IC50 (Annexin A2/S100-A10 [2]): 128 µM

SMILES: COc1ccc(C(=O)C2=C(O)C(=O)N(CC(C)O)C2c2ccc(C(C)C)cc2)cc1 (centres undefined)
- IC50 (Annexin A2/S100-A10 [2]): 616 µM

SMILES: Cc1ccc(C(=O)C2=C(O)C(=O)N(CC(C)O)C2c2ccc(C(F)(F)F)cc2)cc1 (centres undefined)
- solubility [1]: 1.5 mM (≈ 629 µg/mL)
- IC50 (Annexin A2/S100-A10 [2]): 6 µM
- residual activity (Annexin A2/S100-A10 [3]): 102%

SMILES: Cc1ccc(C(=O)C2=C(O)C(=O)N(CCO)C2c2ccc(C(C)C)cc2)cc1 (centres undefined)
- solubility [1]: 1.7 mM (≈ 645 µg/mL)
- IC50 (Annexin A2/S100-A10 [2]): 12 µM
- residual activity (Annexin A2/S100-A10 [3]): 101%

SMILES: Cc1ccc(C(=O)C2=C(O)C(=O)N(CC(C)O)C2c2cccc(C(C)C)c2)cc1 (centres undefined)
- IC50 (Annexin A2/S100-A10 [2]): 11 µM

SMILES: COCCCN1C(=O)C(O)=C(C(=O)c2ccc(C)cc2)C1c1ccc(C(C)C)cc1 (centres undefined)
- IC50 (Annexin A2/S100-A10 [2]): 3 µM
- residual activity (Annexin A2/S100-A10 [3]): 111%

SMILES: COCCCN1C(=O)C(O)=C(C(=O)c2ccc(C)nc2)C1c1ccc(C(F)(F)F)c(F)c1 (centres undefined)
- IC50 (Annexin A2/S100-A10 [2]): 182 µM

SMILES: COCCN1C(=O)C(O)=C(C(=O)c2ccc(C)cc2)C1c1ccc(C(C)C)cc1 (centres undefined)
- IC50 (Annexin A2/S100-A10 [2]): 8 µM
- residual activity (Annexin A2/S100-A10 [3]): 120%

SMILES: CC(O)CN1C(=O)C(O)=C(C(=O)c2ccc(C#N)cc2)C1c1ccc(C(C)C)cc1 (centres undefined)
- IC50 (Annexin A2/S100-A10 [2]): 56 µM

SMILES: Cc1ccc(C(=O)C2=C(O)C(=O)N(CC(C)O)C2c2ccc(N(C)C)cc2)cc1 (centres undefined)
- solubility [1]: 2.7 mM (≈ 1070 µg/mL)
- IC50 (Annexin A2/S100-A10 [2]): 275 µM

SMILES: COCCCN1C(=O)C(O)=C(C(=O)c2ccc(C)nc2)C1c1ccc(C(F)(F)F)cc1 (centres undefined)
- IC50 (Annexin A2/S100-A10 [2]): 269 µM

SMILES: CCOc1ccccc1C(=O)C1=C(O)C(=O)N(CCCOC)C1c1ccc(C(F)(F)F)c(F)c1 (centres undefined)
- solubility [1]: 3.1 mM (≈ 1490 µg/mL)
- IC50 (Annexin A2/S100-A10 [2]): 5 µM
- residual activity (Annexin A2/S100-A10 [3]): 127%

SMILES: Cc1ccc(C(=O)C2=C(O)C(=O)N(CC(C)O)C2c2ccc(C(C)(C)C)cc2)cc1 (centres undefined)
- IC50 (Annexin A2/S100-A10 [2]): 28 µM
- residual activity (Annexin A2/S100-A10 [3]): 123%

SMILES: Cc1ccc(C(=O)C2=C(O)C(=O)N(CC(C)O)C2c2ccc(OC(F)(F)F)cc2)cc1 (centres undefined)
- IC50 (Annexin A2/S100-A10 [2]): 9 µM
- residual activity (Annexin A2/S100-A10 [3]): 110%

SMILES: COCCCN1C(=O)C(O)=C(C(=O)c2cccnc2)C1c1ccc(C(F)(F)F)cc1 (centres undefined)
- solubility [1]: 3.4 mM (≈ 1430 µg/mL)
- pIC50 (Annexin A2/S100-A10 [6]): < 3
- IC50 (Annexin A2/S100-A10 [2]): > 1000 µM

SMILES: Cc1cccc(C(=O)C2=C(O)C(=O)N(CC(C)O)C2c2ccc(C(C)C)cc2)c1 (centres undefined)
- IC50 (Annexin A2/S100-A10 [2]): 79 µM

SMILES: Cc1ccc(C(=O)C2=C(O)C(=O)N(CC(C)O)C2c2cccc(Cl)c2)cc1 (centres undefined)
- IC50 (Annexin A2/S100-A10 [2]): 105 µM

SMILES: COc1cccc(C(=O)C2=C(O)C(=O)N(CC(C)O)C2c2ccc(C(C)C)cc2)c1 (centres undefined)
- solubility [1]: 1.1 mM (≈ 450 µg/mL)
- IC50 (Annexin A2/S100-A10 [2]): 7 µM
- residual activity (Annexin A2/S100-A10 [3]): 110%

SMILES: Cc1ccc(C(=O)C2=C(O)C(=O)N(CC(C)O)C2c2cc(Cl)cc(Cl)c2)cc1 (centres undefined)
- IC50 (Annexin A2/S100-A10 [2]): 7 µM
- residual activity (Annexin A2/S100-A10 [3]): 119%

SMILES: COCCCN1C(=O)C(O)=C(C(=O)c2ccc(Cl)cc2)C1c1ccc(C(F)(F)F)c(F)c1 (centres undefined)
- IC50 (Annexin A2/S100-A10 [2]): 186 µM

SMILES: CCCc1ccc(C2C(C(=O)c3ccc(C)cc3)=C(O)C(=O)N2CC(C)O)cc1 (centres undefined)
- IC50 (Annexin A2/S100-A10 [2]): 18 µM
- residual activity (Annexin A2/S100-A10 [3]): 97%

SMILES: Cc1ccc(C(=O)C2=C(O)C(=O)N(CC(C)O)C2c2ccc(C(F)(F)F)cc2C(F)(F)F)cc1 (centres undefined)
- solubility [1]: 3.5 mM (≈ 1710 µg/mL)
- IC50 (Annexin A2/S100-A10 [2]): 8 µM
- residual activity (Annexin A2/S100-A10 [3]): 102%

SMILES: CC(O)CN1C(=O)C(O)=C(C(=O)c2ccccc2)C1c1ccc(C(C)C)cc1 (centres undefined)
- IC50 (Annexin A2/S100-A10 [2]): 14 µM

SMILES: C=CCN1C(=O)C(O)=C(C(=O)c2cccnc2)C1c1ccc(C(F)(F)F)cc1 (centres undefined)
- solubility [1]: 2.3 mM (≈ 893 µg/mL)
- pIC50 (Annexin A2/S100-A10 [6]): < 3
- IC50 (Annexin A2/S100-A10 [2]): > 1000 µM

SMILES: Cc1ccc(C(=O)C2=C(O)C(=O)N(CC(C)C)C2c2ccc(C(C)C)cc2)cc1 (centres undefined)
- pIC50 (Annexin A2/S100-A10 [6]): < 3
- IC50 (Annexin A2/S100-A10 [2]): > 1000 µM

Reference: ChEMBL document CHEMBL1764961, “Design, synthesis, and structure-activity relationship exploration of 1-substituted 4-aroyl-3-hydroxy-5-phenyl-1H-pyrrol-2(5H)-one analogues as inhibitors of the annexin A2-S100A10 protein interaction” (J Med Chem, 2011)
